ChEMBL document CHEMBL1136767, “Novel nonimidazole histamine H3 receptor antagonists: 1-(4-(phenoxymethyl)benzyl)piperidines and related compounds” (J Med Chem, 2003)

What was measured:
Histamine H3 receptor [1] = biological target: Histamine H3 receptor (Cavia porcellus, UniProt Q9JI35); experiment: Potency at histamine H3 receptor subtype, was tested on guinea pig right ileum; type: tissue-based; details: read-out: pA2 (converted)
Histamine H2 receptor = Histamine H2 receptor (Cavia porcellus, UniProt P47747); experiment: Potency at histamine H2 receptor subtype, was tested on guinea pig right atrium; type: tissue-based, Cardiac atrium; details: read-out: pA2 (converted)
Histamine H2 receptor, sequence (P47747 whole entry): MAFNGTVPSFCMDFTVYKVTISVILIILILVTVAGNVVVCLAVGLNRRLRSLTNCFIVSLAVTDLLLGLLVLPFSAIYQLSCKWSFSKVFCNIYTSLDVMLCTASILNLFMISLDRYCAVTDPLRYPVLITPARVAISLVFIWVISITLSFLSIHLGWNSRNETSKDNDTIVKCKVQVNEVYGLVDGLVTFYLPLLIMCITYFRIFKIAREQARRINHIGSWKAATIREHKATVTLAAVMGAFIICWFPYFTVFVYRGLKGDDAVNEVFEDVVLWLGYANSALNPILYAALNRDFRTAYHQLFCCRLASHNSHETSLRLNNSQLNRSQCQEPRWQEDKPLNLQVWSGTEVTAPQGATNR

[2] = biological target: Histamine N-methyltransferase (Rattus norvegicus, UniProt Q01984); experiment: Compound was tested against histamine N-methyl-transferase in rat brain [EC 2.1.1.8](relative weak affinity on rat enzyme); type: tissue-based
Histamine N-methyltransferase, sequence (Q01984 whole entry): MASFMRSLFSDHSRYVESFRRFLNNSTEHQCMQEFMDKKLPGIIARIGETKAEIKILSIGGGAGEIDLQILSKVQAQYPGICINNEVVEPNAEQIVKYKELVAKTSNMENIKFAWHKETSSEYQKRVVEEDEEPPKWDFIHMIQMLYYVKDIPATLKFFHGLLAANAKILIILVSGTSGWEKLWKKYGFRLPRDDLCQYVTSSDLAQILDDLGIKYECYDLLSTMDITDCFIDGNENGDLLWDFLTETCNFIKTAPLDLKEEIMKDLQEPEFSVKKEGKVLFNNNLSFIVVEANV

Histamine H1 receptor = Histamine H1 receptor (Cavia porcellus, UniProt P31389); experiment: Potency at histamine H1 receptor subtype, was tested on guinea pig right ileum; type: tissue-based; details: read-out: pA2 (converted)
Histamine H1 receptor, sequence (P31389 whole entry): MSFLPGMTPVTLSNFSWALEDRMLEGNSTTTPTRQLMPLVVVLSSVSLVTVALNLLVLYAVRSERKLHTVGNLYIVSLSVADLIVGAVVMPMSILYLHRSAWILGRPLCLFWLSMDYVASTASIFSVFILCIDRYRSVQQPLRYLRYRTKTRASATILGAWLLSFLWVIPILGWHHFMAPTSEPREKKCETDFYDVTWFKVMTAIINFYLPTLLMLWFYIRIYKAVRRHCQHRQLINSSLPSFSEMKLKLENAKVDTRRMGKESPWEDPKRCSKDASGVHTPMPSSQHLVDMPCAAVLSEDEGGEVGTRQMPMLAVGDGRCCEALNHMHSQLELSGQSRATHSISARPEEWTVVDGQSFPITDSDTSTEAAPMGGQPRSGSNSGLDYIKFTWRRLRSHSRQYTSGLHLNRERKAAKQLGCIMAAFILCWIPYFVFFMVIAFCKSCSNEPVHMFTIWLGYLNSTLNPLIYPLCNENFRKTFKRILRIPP

[3] = biological target: Histamine H3 receptor (Mus musculus) (UniProt P58406); experiment: In vivo effects in mice against H3 receptor on N6-methylhistamine levels in brain (following oral dosing of compound); type: functional, organism-based
Histamine H3 receptor (Mus musculus), sequence (P58406 whole entry): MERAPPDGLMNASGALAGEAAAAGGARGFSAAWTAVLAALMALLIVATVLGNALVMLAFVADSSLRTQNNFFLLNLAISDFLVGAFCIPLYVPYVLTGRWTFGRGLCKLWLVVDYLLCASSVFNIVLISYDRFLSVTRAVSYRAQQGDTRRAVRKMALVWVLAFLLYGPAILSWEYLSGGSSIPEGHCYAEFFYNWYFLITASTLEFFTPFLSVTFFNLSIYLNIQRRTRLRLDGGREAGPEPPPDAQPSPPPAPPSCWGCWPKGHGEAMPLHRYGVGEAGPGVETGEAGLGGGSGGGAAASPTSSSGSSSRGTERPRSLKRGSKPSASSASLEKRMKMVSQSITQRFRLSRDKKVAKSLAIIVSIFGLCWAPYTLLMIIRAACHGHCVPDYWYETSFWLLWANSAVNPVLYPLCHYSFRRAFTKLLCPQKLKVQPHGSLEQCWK
Method in brief: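 Swiss mice fasted 24 h, dosed orally; decapitated 90 min later and cerebral cortex homogenized in ice-cold 0.4 M perchloric acid. Nτ-methylhistamine measured by radioimmunoassay.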

Histamine H3 receptor [4] = biological target: T1, Histamine H3 receptor (Homo sapiens, UniProt Q9Y5N1); experiment: Displacement of [125I]iodoproxyfan from human histamine H3 receptor expressing CHO cells; type: cell-based
T1 sequence (Q9Y5N1 whole entry): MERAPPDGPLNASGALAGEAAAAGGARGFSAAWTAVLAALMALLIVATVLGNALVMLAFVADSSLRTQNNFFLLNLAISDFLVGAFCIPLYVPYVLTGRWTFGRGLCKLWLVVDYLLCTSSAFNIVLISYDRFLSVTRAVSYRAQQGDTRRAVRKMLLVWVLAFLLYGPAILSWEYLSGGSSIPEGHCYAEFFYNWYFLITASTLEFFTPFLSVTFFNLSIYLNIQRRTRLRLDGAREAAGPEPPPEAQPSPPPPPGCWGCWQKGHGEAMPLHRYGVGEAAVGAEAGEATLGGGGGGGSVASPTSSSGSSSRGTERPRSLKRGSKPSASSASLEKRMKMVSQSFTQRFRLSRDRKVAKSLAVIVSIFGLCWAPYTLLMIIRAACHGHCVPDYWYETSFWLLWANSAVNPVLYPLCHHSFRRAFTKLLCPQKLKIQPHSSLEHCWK

Histamine H3 receptor [5] = biological target: T1, Histamine H3 receptor; experiment: biochemical

Histamine H3 receptor (Cavia porcellus, UniProt Q9JI35), sequence (Q9JI35 whole entry): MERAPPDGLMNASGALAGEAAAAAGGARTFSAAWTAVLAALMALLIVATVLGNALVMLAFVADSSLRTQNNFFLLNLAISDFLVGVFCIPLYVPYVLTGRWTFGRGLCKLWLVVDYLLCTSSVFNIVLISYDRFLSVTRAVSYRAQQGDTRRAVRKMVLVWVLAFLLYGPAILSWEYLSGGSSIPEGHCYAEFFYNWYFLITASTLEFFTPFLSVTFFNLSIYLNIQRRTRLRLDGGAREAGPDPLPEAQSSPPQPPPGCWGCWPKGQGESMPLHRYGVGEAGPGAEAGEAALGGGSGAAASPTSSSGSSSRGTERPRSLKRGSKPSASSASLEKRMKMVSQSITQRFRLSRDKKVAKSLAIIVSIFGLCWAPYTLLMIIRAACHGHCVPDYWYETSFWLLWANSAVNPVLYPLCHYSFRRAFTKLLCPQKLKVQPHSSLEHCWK

| SMILES | ED50 [3] | Ki (Histamine H3 receptor [4]) | other results |
| --- | --- | --- | --- |
| CC(=O)c1ccc(OCc2ccc(CN3CCCCC3)cc2)cc1 | 3.9 mg/kg | 84 nM | Kb (Histamine H3 receptor [1]): 61.7 nM; Kb (Histamine H2 receptor): 10200 nM; IC50 [2]: 10400 nM; Kb (Histamine H1 receptor): 4570 nM |
| CCCc1ccc(OCc2ccc(CN3CCCCC3)cc2)cc1 | 4.3 mg/kg | 257 nM |  |
| CO/N=C(\C)c1ccc(OCc2ccc(CN3CCCCC3)cc2)cc1 | 6.4 mg/kg | 129 nM | Kb (Histamine H3 receptor [1]): 288 nM; Kb (Histamine H2 receptor): 3980 nM; Kb (Histamine H1 receptor): 3470 nM |
| CC(=O)c1ccc(OCc2ccc(CN3CCCC3)cc2)cc1 | 1.9 mg/kg | 26 nM | Kb (Histamine H3 receptor [1]): 18.2 nM; Kb (Histamine H2 receptor): 7760 nM; Kb (Histamine H1 receptor): 9330 nM |
| c1cn(-c2ccc(OCc3ccc(CN4CCCCC4)cc3)cc2)cn1 | 4 mg/kg | 27 nM | Kb (Histamine H3 receptor [1]): 15.8 nM |
| Cc1cc(OCc2ccc(CN3CCCCC3)cc2)ccc1Cl | > 10 mg/kg | 42 nM |  |
| CCCCc1ccc(OCc2ccc(CN3CCCCC3)cc2)cc1 | 2.8 mg/kg | 169 nM |  |
| Clc1ccc(OCc2ccc(CN3CCCCC3)cc2)cc1Cl | > 10 mg/kg | 167 nM |  |
| c1cc(CN2CCCCC2)ccc1COc1ccc(C2CCCC2)cc1 | 3.1 mg/kg | 201 nM |  |
| c1ccc(OCc2ccc(CN3CCCCC3)cc2)cc1 | 30 mg/kg | 227 nM |  |
| CC(=O)c1ccc(OCc2ccc(CN3CCCCCC3)cc2)cc1 | 4.3 mg/kg | 37 nM | Kb (Histamine H3 receptor [1]): 30.9 nM |
| Ic1ccc(OCc2ccc(CN3CCCCC3)cc2)cc1 | > 10 mg/kg | 107 nM |  |
| Cc1ccc(OCc2ccc(CN3CCCCC3)cc2)cc1C | 4.8 mg/kg | 149 nM |  |
| CC(=O)c1ccc(OCCCc2c[nH]cn2)cc1 | 0.24 mg/kg | 87 nM |  |
| O=C(c1ccc(OCc2ccc(CN3CCCCC3)cc2)cc1)C1CCCC1 | 2.8 mg/kg | 157 nM | Kb (Histamine H3 receptor [1]): 30.9 nM |
| CC(C)c1ccc(OCc2ccc(CN3CCCCC3)cc2)cc1 | 3 mg/kg | 253 nM |  |
| O=C(c1ccc(OCc2ccc(CN3CCCCC3)cc2)cc1)C1CC1 | 5.9 mg/kg | 66 nM |  |
| CCCOc1ccc(OCc2ccc(CN3CCCCC3)cc2)cc1 | 10 mg/kg | 88 nM |  |
| Fc1cc(OCc2ccc(CN3CCCCC3)cc2)ccc1Cl | > 10 mg/kg | 95 nM |  |
| c1ccc(Oc2ccc(OCc3ccc(CN4CCCCC4)cc3)cc2)cc1 | > 10 mg/kg | 530 nM |  |

| SMILES | ED50 [3] | Ki (Histamine H3 receptor [4]) | other results |
| --- | --- | --- | --- |
| FC(F)(F)c1ccc(OCc2ccc(CN3CCCCC3)cc2)cc1 | > 10 mg/kg | 125 nM |  |
| Clc1ccc(OCc2ccc(CN3CCCCC3)cc2)cc1 | > 10 mg/kg | 124 nM |  |
| CCc1ccc(OCc2ccc(CN3CCCCC3)cc2)cc1 | 2.2 mg/kg | 163 nM |  |
| O=[N+]([O-])c1ccc(OCCCCCN2CCCC2)cc1 | 1.1 mg/kg |  | Ki (Histamine H3 receptor [5]): 39 nM |
| CCCCCc1ccc(OCc2ccc(CN3CCCCC3)cc2)cc1 | 3 mg/kg |  |  |
| C(=C\c1ccc(OCc2ccc(CN3CCCCC3)cc2)cc1)/c1ccccc1 | > 10 mg/kg | 761 nM |  |
| Cc1ccc(OCc2ccc(CN3CCCCC3)cc2)cc1 | 1.8 mg/kg |  |  |
| c1cc(CN2CCCCC2)ccc1COc1ccc2c(c1)CCC2 | 1.9 mg/kg | 87 nM |  |
| Brc1ccc(OCc2ccc(CN3CCCCC3)cc2)cc1 | > 10 mg/kg | 114 nM |  |
| COc1ccc(OCc2ccc(CN3CCCCC3)cc2)cc1 | 20 mg/kg | 119 nM |  |
| c1ccc(COc2ccc(OCc3ccc(CN4CCCCC4)cc3)cc2)cc1 | > 30 mg/kg | 550 nM |  |
| C/C(=N\O)c1ccc(OCc2ccc(CN3CCCCC3)cc2)cc1 | 5 mg/kg | 55 nM | Kb (Histamine H3 receptor [1]): 85.1 nM; Kb (Histamine H2 receptor): 14100 nM; Kb (Histamine H1 receptor): 7940 nM |
| Fc1ccc(OCc2ccc(CN3CCCCC3)cc2)cc1 | 15 mg/kg | 123 nM |  |
| Cc1cccc(OCc2ccc(CN3CCCCC3)cc2)c1 | 20 mg/kg | 334 nM |  |
| c1cc(CN2CCCCC2)ccc1COc1ccc2c(c1)CCCC2 | 3.5 mg/kg | 92 nM |  |
| CCN(CC)Cc1ccc(COc2ccc(C(C)=O)cc2)cc1 | 3.4 mg/kg | 91 nM |  |
| c1ccc(NCc2ccc(OCc3ccc(CN4CCCCC4)cc3)cc2)cc1 | 10 mg/kg | 90 nM |  |
| c1cc(CN2CCCCC2)ccc1COc1ccc(CN2CCCCC2)cc1 | 9.6 mg/kg | 2.8 nM | Kb (Histamine H3 receptor [1]): 38 nM |
| c1ccc(CCc2ccc(OCc3ccc(CN4CCCCC4)cc3)cc2)cc1 | 30 mg/kg | 890 nM |  |
| c1ccc(Cc2ccc(OCc3ccc(CN4CCCCC4)cc3)cc2)cc1 | > 10 mg/kg | 238 nM |  |
